Results as given in ChEMBL document CHEMBL3259728, “Design, synthesis and biological evaluation of some novel substituted quinazolines as antitumor agents” (2014).

Key:
Type in all cases: functional
[1] = Growth inhibition of human SF539 cells assessed as cell growth at 10^-4 M after 48 hrs by SRB assay; conditions: SF-539, 48 h, read-out: Activity
KM12 = experiment: Growth inhibition of human KM12 cells assessed as cell growth at 10^-4 M after 48 hrs by SRB assay; conditions: KM12, 48 h, read-out: Activity
[2] = Growth inhibition of human HOP92 cells assessed as cell growth at 10^-4 M after 48 hrs by SRB assay; conditions: HOP-92, 48 h, read-out: Activity
IGROV-1 [3] = experiment: Growth inhibition of human IGROV1 cells assessed as cell growth at 10^-8 M after 48 hrs by SRB assay; conditions: IGROV-1, 48 h, read-out: Activity
[4] = Growth inhibition of human UACC62 cells assessed as cell growth at 10^-8 M after 48 hrs by SRB assay; conditions: UACC-62, 48 h, read-out: Activity
[5] = Growth inhibition of human Hs578T cells assessed as cell growth at 10^-6 M after 48 hrs by SRB assay; conditions: Hs-578T, read-out: Activity
[6] = Growth inhibition of human UO31 cells assessed as cell growth at 10^-6 M after 48 hrs by SRB assay; conditions: UO-31, 48 h, read-out: Activity
ACHN = experiment: Growth inhibition of human ACHN cells assessed as cell growth at 10^-6 M after 48 hrs by SRB assay; conditions: read-out: Activity
Procedure, shortened: (§1)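 Five-dose NCI panel protocol. Each dose (10^-4 to 10^-8 M, 10-fold steps) was given as 48 h continuous exposure, and protein was measured by SRB staining. Percentage growth at each level is [(Ti−Tz)/(C−Tz)]×100, where Tz is time-zero absorbance and C is untreated control.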

IGROV-1 [7] = experiment: Growth inhibition of human IGROV1 cells assessed as cell growth at 10^-6 M after 48 hrs by SRB assay; conditions: IGROV-1, 48 h, read-out: Activity
[8] = Growth inhibition of human UACC257 cells assessed as cell growth at 10^-6 M after 48 hrs by SRB assay; conditions: UACC-257, 48 h, read-out: Activity
SNB-75 = experiment: Growth inhibition of human SNB75 cells assessed as cell growth at 10^-4 M after 48 hrs by SRB assay; conditions: SNB-75, 48 h, read-out: Activity
MDA-MB-435 = experiment: Growth inhibition of human MDA-MB-435 cells assessed as cell growth at 10^-5 M after 48 hrs by SRB assay; conditions: MDA-MB-435, 48 h, read-out: Activity
[9] = Growth inhibition of human OVCAR4 cells assessed as cell growth at 10^-7 M after 48 hrs by SRB assay; conditions: OVCAR-4, 48 h, read-out: Activity
[10] = Growth inhibition of human OVCAR3 cells assessed as cell growth at 10^-8 M after 48 hrs by SRB assay; conditions: OVCAR-3, 48 h, read-out: Activity
[11] = Cytotoxicity against human OVCAR3 cells after 48 hrs by SRB assay; conditions: OVCAR-3, 48 h
Procedure, shortened: (§2)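 NCI 60-cell-line panel of human tumour lines from nine cancer types. Continuous 48 h exposure at five 10-fold dilutions from 10^-4 to 10^-8 M, with 5-FU as positive control. SRB protein stain read spectrophotometrically at time zero, untreated control and each concentration. GI50, TGI and LC50 were derived from the [(Ti−Tz)/(C−Tz)]×100 growth relations, and out-of-range values are given as > or < the tested limits.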

U-251 = experiment: Cytotoxicity against human U251 cells after 48 hrs by SRB assay; conditions: U-251, 48 h
Procedure, shortened: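 NCI 60-cell-line panel, 48 h continuous exposure to five 10-fold dilutions from 10^-4 to 10^-8 M. SRB protein staining was read spectrophotometrically, with time-zero, untreated-control and treated absorbances. GI50, TGI and LC50 were derived from the percentage-growth formulas. Values outside the tested range are expressed as more or less than the maximum or minimum concentration.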

[12] = Growth inhibition of human SF295 cells assessed as cell growth at 10^-6 M after 48 hrs by SRB assay; conditions: SF-295, 48 h, read-out: Activity
CAKI-1 [13] = experiment: Cytotoxicity against human CAKI-1 cells after 48 hrs by SRB assay; conditions: CAKI-1, 48 h; procedure, shortened: as §2
NCI-H322M = experiment: Growth inhibition of human NCI-H322M cells assessed as cell growth at 10^-6 M after 48 hrs by SRB assay; conditions: read-out: Activity
SK-MEL-5 [14] = experiment: Growth inhibition of human SK-MEL-5 cells assessed as cell growth at 10^-7 M after 48 hrs by SRB assay; conditions: SK-MEL-5, 48 h, read-out: Activity
SK-MEL-28 [15] = experiment: Growth inhibition of human SK-MEL-28 cells assessed as cell growth at 10^-7 M after 48 hrs by SRB assay; conditions: SK-MEL-28, 48 h, read-out: Activity
CAKI-1 [16] = experiment: Growth inhibition of human CAKI-1 cells assessed as cell growth at 10^-8 M after 48 hrs by SRB assay; conditions: CAKI-1, 48 h, read-out: Activity; procedure, shortened: as §1
HCT-116 = experiment: Cytotoxicity against human HCT116 cells after 48 hrs by SRB assay; conditions: HCT-116, 48 h; procedure, shortened: as §2
MOLT-4 = experiment: Cytotoxicity against human MOLT4 cells after 48 hrs by SRB assay; conditions: MOLT-4, 48 h; procedure, shortened: as §2
MCF7 = experiment: Growth inhibition of human MCF7 cells assessed as cell growth at 10^-4 M after 48 hrs by SRB assay; conditions: MCF7, 48 h, read-out: Activity
A498 = experiment: Growth inhibition of human A498 cells assessed as cell growth at 10^-4 M after 48 hrs by SRB assay; conditions: A498, 48 h, read-out: Activity; procedure, shortened: as §1
[17] = Growth inhibition of human UACC257 cells assessed as cell growth at 10^-4 M after 48 hrs by SRB assay; conditions: UACC-257, 48 h, read-out: Activity
SK-MEL-5 [18] = experiment: Growth inhibition of human SK-MEL-5 cells assessed as cell growth at 10^-4 M after 48 hrs by SRB assay; conditions: SK-MEL-5, 48 h, read-out: Activity
SK-MEL-28 [19] = experiment: Growth inhibition of human SK-MEL-28 cells assessed as cell growth at 10^-4 M after 48 hrs by SRB assay; conditions: SK-MEL-28, 48 h, read-out: Activity
[20] = read-out: LC50 (the source's name)
[21] = read-out: pLC50 (the source's name) (converted)

Compound: Cc1ccc(-c2nc3ccc(Cl)cc3c(=O)n2/N=C/c2ccccc2)cc1
- growth at 100 µM [1]: 75%
- growth at 100 µM (KM12): 63%
- growth at 100 µM [2]: 15%
- growth at 0.01 µM (IGROV-1 [3]): 94%
- growth at 0.01 µM [4]: 93%
- growth at 1 µM [5]: 84%
- growth at 1 µM [6]: 60%
- growth at 1 µM (ACHN): 40%
- growth at 1 µM (IGROV-1 [7]): 71%
- growth at 1 µM [8]: 97%
- growth at 100 µM (SNB-75): -43%
- growth at 10 µM (MDA-MB-435): 59%
- growth at 0.1 µM [9]: 96%
- growth at 0.01 µM [10]: 100%
- GI50 ([11]; read-out: GI50): 5.44 µM
- CC50 [11, 20]: > 100 µM
- TGI ([11]; read-out: TGI): > 100 µM
- GI50 ([11]; read-out: pGI50 (converted)): 5.5 µM
- CC50 [11, 21]: > 100 µM
- TGI ([11]; read-out: pTGI): > 100 µM
- GI50 (U-251; read-out: GI50): 5.05 µM
- CC50 (U-251; [20]): > 100 µM
- TGI (U-251; read-out: TGI): > 100 µM
- GI50 (U-251; read-out: pGI50 (converted)): 5.01 µM
- CC50 (U-251; [21]): > 100 µM
- TGI (U-251; read-out: pTGI): > 100 µM
- growth at 1 µM [12]: 80%
- GI50 (CAKI-1 [13]; read-out: GI50): 4.82 µM
- CC50 (CAKI-1 [13]; [20]): > 100 µM
- TGI (CAKI-1 [13]; read-out: TGI): > 100 µM
- GI50 (CAKI-1 [13]; read-out: pGI50 (converted)): 4.79 µM
- CC50 (CAKI-1 [13]; [21]): > 100 µM
- TGI (CAKI-1 [13]; read-out: pTGI): > 100 µM
- growth at 1 µM (NCI-H322M): 82%
- growth at 0.1 µM (SK-MEL-5 [14]): 92%
- growth at 0.1 µM (SK-MEL-28 [15]): 97%
- growth at 0.01 µM (CAKI-1 [16]): 89%
- GI50 (HCT-116; read-out: GI50): 5.51 µM
- CC50 (HCT-116; [20]): > 100 µM
- TGI (HCT-116; read-out: TGI): > 100 µM
- GI50 (HCT-116; read-out: pGI50 (converted)): 5.5 µM
- CC50 (HCT-116; [21]): > 100 µM
- TGI (HCT-116; read-out: pTGI): > 100 µM
- GI50 (MOLT-4; read-out: GI50): > 100 µM
- CC50 (MOLT-4; [20]): > 100 µM
- TGI (MOLT-4; read-out: TGI): > 100 µM
- GI50 (MOLT-4; read-out: pGI50 (converted)): > 100 µM
- CC50 (MOLT-4; [21]): > 100 µM
- TGI (MOLT-4; read-out: pTGI): > 100 µM
- growth at 100 µM (MCF7): 38%
- growth at 100 µM (A498): 17%
- growth at 100 µM [17]: 60%
- growth at 100 µM (SK-MEL-5 [18]): 34%
- growth at 100 µM (SK-MEL-28 [19]): 27%
